Compound activity as filed in PubChem.
MT1-MMP act inh – blocks activation of human MT1-MMP | hit rate 0.061% among 360,000 | HT1080 RFP-PRO-GFP cells, GFP/RFP ratio fluorescence, overnight; percent of plate control window, DMSO zero | P50281 | AID 651647 | GFP/RFP ratio change, % at 20 µM;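 active = GFP/RFP ratio change of at least 30% with cell ATP level not reduced by more than half and red fluorescence within 50% of control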
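Material: RFP-PRO-GFP reporter HT1080 cells. Dosing: single-point 20 µM compound, 1% DMSO. Controls: DMSO and RFP-L50D-GFP cell wells. Timing: cells overnight before dosing, compound overnight, 37 °C, 5% CO2. Measure: GFP/RFP fluorescence ratio.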
CSN deneddyl inh – inhibitors of human CSN-mediated cullin deneddylation; Q92905; Purified CSN, SCF-Nedd8-OG deneddylation, fluorescence polarization; inhibition, % at 12.5 µM; hit rate 0.38% among 360,000;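 active = pattern-corrected inhibition above about 35%, with an unprinted fluorescence ratio check between 0.5 and 1.5, limit read from the data, passing the limit was not always enough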;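 also: 0% = enzyme with substrate and 100% = substrate without enzyme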
Target sequence (Q92905 whole entry, looked up, one chain of several): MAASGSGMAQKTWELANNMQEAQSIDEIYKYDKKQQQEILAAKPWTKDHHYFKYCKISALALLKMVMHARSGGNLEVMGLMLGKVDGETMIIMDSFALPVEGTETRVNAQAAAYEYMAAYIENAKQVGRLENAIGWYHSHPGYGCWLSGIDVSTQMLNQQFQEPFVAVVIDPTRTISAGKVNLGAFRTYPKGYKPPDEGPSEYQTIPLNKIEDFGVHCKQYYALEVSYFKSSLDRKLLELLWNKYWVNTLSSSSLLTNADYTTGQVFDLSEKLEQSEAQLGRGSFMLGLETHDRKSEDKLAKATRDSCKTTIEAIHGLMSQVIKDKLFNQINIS
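test system = HEK293T-derived human Csn5 enzyme | amount = 0.24 nM Csn5 enzyme, final concentration | medium = Tris/NaCl/DTT buffer, pH 7.5 | schedule = 90 min reaction at room temperature | signal = FP | evaluation = inhibition of Csn5 cleavage, % | compound dosing = single dose of 12.5 µM compound with 0.25% DMSO | probe or stimulus = 10 nM SCFSkp2-Nedd8OG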
SUMO1 PPI mod – modulators of human SUMO1-mediated protein-protein interactions | P63165 | SUMO1 binding to a labelled peptide, TR-FRET, 1 h | hit rate 0.33% among 360,000 | inhibition, % at 20 µM; in the data active = inhibition above about 37%
Rpn11 inh – inhibitors of human proteasome Rpn11. O00487. human 26S proteasome, Ub4-pepOG fluorescence polarization; 20S core pre-blocked with epoxomicin. inhibition, % at 20 µM. hit rate 0.59% among 360,000;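 active = inhibition at 20 µM, scaled to each plate's controls, above about 33%, limit read from the data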
Target sequence (O00487 whole entry, looked up): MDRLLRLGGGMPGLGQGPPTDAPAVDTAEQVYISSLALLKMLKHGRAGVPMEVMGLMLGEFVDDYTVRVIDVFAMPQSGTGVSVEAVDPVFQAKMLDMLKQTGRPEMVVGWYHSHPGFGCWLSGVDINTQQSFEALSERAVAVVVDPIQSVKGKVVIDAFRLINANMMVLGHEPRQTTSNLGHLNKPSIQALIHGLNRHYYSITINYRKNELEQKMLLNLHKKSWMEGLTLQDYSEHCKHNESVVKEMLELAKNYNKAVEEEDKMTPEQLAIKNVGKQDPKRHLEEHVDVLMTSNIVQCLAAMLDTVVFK
SKN-1 block – C. elegans SKN-1 inhibition; C. elegans VP596 Pgst-4::GFP/RFP ratio, acrylamide-induced, 24 h; inhibition, % at 21.8 µM; hit rate 0.49% among 360,000; AID 624304;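 active = interference check ratio from 0.5 to 1.5 plus GFP to RFP signal ratio inhibition reaching or exceeding a fixed threshold, cut at about 30% in these data, passing the limit was not always enough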
DNMT1 block – DNMT1 (human) enzyme inhibition; hit rate 0.83% among 360,000; inhibition (reported as % activation of signal), % at 10 µM; P26358; DNMT1 molecular beacon, Hinp1I cleavage, fluorescence; AID 588458; in the data active = inhibition above about 50%
DNMT1 confirm – DNMT1 inhibition confirmation, single concentration. shares compounds with DNMT1 block. DNMT1 molecular beacon HinP1I cleavage, fluorescence. inhibition, % at 10 µM. hit rate 8% among 2,300;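 active = average inhibition of at least 30% in the single-concentration confirmation test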
DNMT1 interf – beacon fluorescence artifact counter-screen; activation (fluorescence interference), % at 10 µM; shares compounds with DNMT1 block; DNMT1 molecular beacon spectral interference counterscreen, fluorescence 485/520; hit rate 1% among 2,300;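 active = activation of at least 30% at 10 µM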;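 also: DNMT1 catalytic domain with a HinP1I cleavage step and a FAM/dabcyl DNA beacon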
Starred values were filed as active, the others as inactive. Shown are actives, neighbours in structure and some others; about 2.3% of the full set was active somewhere.

Results for O=C(O)C1Oc2cc3ccccc3cc2O1 ?
MT1-MMP act inh: -3; CSN deneddyl inh: 15; SUMO1 PPI mod: 4; Rpn11 inh: -26; SKN-1 block: 17; DNMT1 block: 55*; DNMT1 confirm: 5; DNMT1 interf: 4

Results for O=C(COC(=O)c1ccccc1Nc1cccc(C(F)(F)F)c1)NCc1ccco1 ?
MT1-MMP act inh: 3; CSN deneddyl inh: 17; SUMO1 PPI mod: 6; Rpn11 inh: 18; SKN-1 block: 1; DNMT1 block: 91*; DNMT1 confirm: 6; DNMT1 interf: 4

Results for O=C(C[C@H]1C[C@H](C(=O)N2CCCCC2)[C@@]2(CCc3ccccc3)c3[nH]c4ccc(Cl)cc4c3CCN2C1=O)NCCc1ccccn1 ?
MT1-MMP act inh: -30; CSN deneddyl inh: 2; SUMO1 PPI mod: 2; Rpn11 inh: 12; SKN-1 block: -13; DNMT1 block: -24

How did COc1ccc2oc(C(=O)Nc3ccccc3N3CCOCC3)c(C)c2c1 do in these assays?
MT1-MMP act inh: 3; CSN deneddyl inh: 1; SUMO1 PPI mod: -13; Rpn11 inh: 3; SKN-1 block: 5; DNMT1 block: -3

What do the screens show for `O=C(NCCc1ccccc1C(F)(F)F)c1cc(COc2ccccc2)on1`?
MT1-MMP act inh: 1; CSN deneddyl inh: 3; SUMO1 PPI mod: 5; Rpn11 inh: 0; SKN-1 block: -11; DNMT1 block: 3

How did Cc1cc(Br)ccc1SCC(=O)OCC(=O)NCc1ccco1 do in these assays?
MT1-MMP act inh: -9; CSN deneddyl inh: 23; SUMO1 PPI mod: 19; Rpn11 inh: -17; SKN-1 block: -4; DNMT1 block: 82*; DNMT1 confirm: 9; DNMT1 interf: -2

What do the screens show for `Cc1cc(C)n2nc(N)c(N=Nc3ccccc3)c2n1`?
MT1-MMP act inh: 3; CSN deneddyl inh: 4; SUMO1 PPI mod: -9; Rpn11 inh: 0; SKN-1 block: 6; DNMT1 block: 0

Results for Cc1ccc(S(=O)(=O)N(C)C)cc1NC(=O)c1cc(-c2ccco2)nc2ccccc12 ?
MT1-MMP act inh: -6; CSN deneddyl inh: 0; SUMO1 PPI mod: -7; Rpn11 inh: -6; SKN-1 block: 13; DNMT1 block: 6

What do the screens show for `Cn1nc(C(C)(C)C)cc1NC(=O)C1(C)CCN1C(=O)c1ccccc1CCc1ccccc1` (stereo not drawn)?
MT1-MMP act inh: 1; CSN deneddyl inh: 0; SUMO1 PPI mod: -2; Rpn11 inh: 13; SKN-1 block: -5; DNMT1 block: 11

What do the screens show for `C[C@H]1COc2cc(N(C)CCO)ccc2S(=O)(=O)N1`?
MT1-MMP act inh: 2; CSN deneddyl inh: -2; SUMO1 PPI mod: 0; SKN-1 block: 0

What do the screens show for `O=C(NCC1CCCCC1)c1csc([C@@H]2O[C@H](CO)[C@H](O)[C@H](O)[C@H]2O)n1`?
MT1-MMP act inh: 5; CSN deneddyl inh: 2; SUMO1 PPI mod: 1; Rpn11 inh: -4; SKN-1 block: 6; DNMT1 block: -2

Results for COc1ccc(/C=N/Nc2cc(N3CCCC3)nc(N3CCCC3)n2)cc1 ?
MT1-MMP act inh: -23; CSN deneddyl inh: 2; SUMO1 PPI mod: 3; Rpn11 inh: -12; SKN-1 block: 13; DNMT1 block: 58*; DNMT1 confirm: 1; DNMT1 interf: -10

How did O=C(Nc1ccc(-c2cn3ccccc3n2)cc1)c1ccc(Cl)cc1 do in these assays?
MT1-MMP act inh: 7; CSN deneddyl inh: 4; SUMO1 PPI mod: 3; Rpn11 inh: 19; SKN-1 block: 4; DNMT1 block: 53*; DNMT1 confirm: 3; DNMT1 interf: 8

How did COc1ccc(-c2cc(C(=O)NC3CC3)c3ccccc3n2)cc1 do in these assays?
MT1-MMP act inh: 1; CSN deneddyl inh: 3; SUMO1 PPI mod: -11; Rpn11 inh: -6; SKN-1 block: 3; DNMT1 block: -4

What do the screens show for `Nc1ccc(Nc2ccccc2)c(S(=O)(=O)O)c1`?
MT1-MMP act inh: 23; CSN deneddyl inh: 31; SUMO1 PPI mod: 58*; Rpn11 inh: -13; SKN-1 block: 2; DNMT1 block: 97*; DNMT1 confirm: 8; DNMT1 interf: -2

What do the screens show for `CCOc1cc2[nH]c(=S)n(CCC(=O)NCc3ccc(OC)cc3)c(=O)c2cc1OCC`?
MT1-MMP act inh: -2; CSN deneddyl inh: 2; SUMO1 PPI mod: 6; Rpn11 inh: -7; SKN-1 block: 5; DNMT1 block: 59*; DNMT1 confirm: -3; DNMT1 interf: -10

Results for COC(=O)[C@H](Cc1ccccc1)N1C/C=C\COc2c(Cl)cc(Cl)cc2S1(=O)=O ?
MT1-MMP act inh: -2; CSN deneddyl inh: -5; SUMO1 PPI mod: 9; Rpn11 inh: -1; SKN-1 block: 14; DNMT1 block: 82*; DNMT1 confirm: 4; DNMT1 interf: 5

What do the screens show for `O=C(Nc1cccc2ccccc12)c1csc([C@@H]2O[C@H](CO)[C@H](O)[C@H](O)[C@H]2O)n1`?
MT1-MMP act inh: -2; CSN deneddyl inh: 3; SUMO1 PPI mod: -3; Rpn11 inh: -10; SKN-1 block: -12; DNMT1 block: 2

What do the screens show for `COc1ccc(C)cc1NC(=O)CN(Cc1nnc(-c2ccc(Cl)cc2)o1)C1CCCC1`?
MT1-MMP act inh: -12; CSN deneddyl inh: 3; SUMO1 PPI mod: 0; Rpn11 inh: 10; SKN-1 block: 24; DNMT1 block: 59*; DNMT1 confirm: 0; DNMT1 interf: -2

What do the screens show for `COc1ccc(CC(N)c2csc(NC(=O)C(c3ccccc3)c3ccccc3)n2)cc1` (stereo not drawn)?
MT1-MMP act inh: -7; CSN deneddyl inh: 5; SUMO1 PPI mod: -74; Rpn11 inh: 14; SKN-1 block: 11; DNMT1 block: -17

Results for Cc1cc(=O)n2nc(N3CCCC(C(=O)Nc4cccc(C)c4C)C3)sc2n1 (stereo not drawn) ?
MT1-MMP act inh: 6; CSN deneddyl inh: 5; SUMO1 PPI mod: 4; Rpn11 inh: 3; SKN-1 block: 12; DNMT1 block: -3

How did O=C(NCc1ccco1)c1ccc([N+](=O)[O-])o1 do in these assays?
MT1-MMP act inh: 2; CSN deneddyl inh: 5; SUMO1 PPI mod: -23; Rpn11 inh: -15; SKN-1 block: -19; DNMT1 block: 67*; DNMT1 confirm: 3; DNMT1 interf: 3
